Experimental data from ChEMBL document CHEMBL3045605, “Synthesis and anticancer evaluation of novel 3,5-diaryl-thiazolo[4,5-d]pyrimidin-2-one derivatives” (2013).

Experiments:
Type in all cases: functional
COLO 205 = assay: Anticancer activity against Homo sapiens (human) COLO205 cells by SRB assay
Procedure, shortened: (§1)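 NCI 60-line panel, five tenfold dilutions from 10−4 to 10−8 M, growth read by sulforhodamine B staining against untreated controls. From the dose–response per line: GI50 (molar concentration giving half growth inhibition), TGI (molar concentration giving total growth inhibition, cytostatic) and LC50 (molar concentration killing 50% of initial cells, cytotoxic).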

HCT-116 = assay: Anticancer activity against Homo sapiens (human) HCT116 cells assessed as cell growth at 10 uM by SRB assay; conditions: read-out: Activity
Procedure, shortened: (§2)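 NCI 60-cell human tumour panel (nine cancer types) screened at one concentration, 10−5 M. Cell growth estimated by sulforhodamine B protein staining and reported as percent growth of treated cells relative to untreated controls.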

NCI-H460 = assay: Anticancer activity against Homo sapiens (human) NCI-H460 cells assessed as cell growth at 10 uM by SRB assay; conditions: read-out: Activity
Procedure, shortened: (§3)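 Single-dose screen in the NCI 60-human-tumour-cell-line panel (nine cancer types) at 10−5 M. Cell growth was estimated by sulforhodamine B protein staining and reported as percent growth of treated cells relative to untreated controls.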

NCI-H522 = assay: Anticancer activity against Homo sapiens (human) NCI-H522 cells by SRB assay
Procedure, shortened: (§4)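 Five-dose NCI 60-cell-line panel testing at tenfold dilutions from 10−4 to 10−8 M, with growth read by sulforhodamine B protein staining. For each cell line: GI50 is the molar concentration giving half growth inhibition; TGI is total growth inhibition (cytostatic); LC50 is the molar concentration killing 50% of the initial cells (cytotoxic).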

HOP-92 = assay: Anticancer activity against Homo sapiens (human) HOP92 cells by SRB assay; procedure, shortened: as §1
NCI-H23 = assay: Anticancer activity against Homo sapiens (human) NCI-H23 cells by SRB assay; procedure, shortened: as §4
EKVX = assay: Anticancer activity against Homo sapiens (human) EKVX cells by SRB assay; procedure, shortened: as §1
[1] = Anticancer activity against Homo sapiens (human) RPMI8266 cells by SRB assay; procedure, shortened: as §4
HOP-62 = assay: Anticancer activity against Homo sapiens (human) HOP62 cells assessed as cell growth at 10 uM by SRB assay; conditions: read-out: Activity; procedure, shortened: as §2
A549 = assay: Anticancer activity against Homo sapiens (human) A549/ATCC cells assessed as cell growth at 10 uM by SRB assay; conditions: read-out: Activity; procedure, shortened: as §2
MOLT-4 = assay: Anticancer activity against Homo sapiens (human) MOLT4 cells assessed as cell growth at 10 uM by SRB assay; conditions: read-out: Activity; procedure, shortened: as §3
NCI/ADR-RES = assay: Anticancer activity against Homo sapiens (human) NCI/ADR-RES cells by SRB assay; procedure, shortened: as §4
OVCAR-8 [2] = assay: Anticancer activity against Homo sapiens (human) OVCAR8 cells by SRB assay; procedure, shortened: as §4
OVCAR-4 = assay: Anticancer activity against Homo sapiens (human) OVCAR4 cells by SRB assay; procedure, shortened: as §4
OVCAR-3 = assay: Anticancer activity against Homo sapiens (human) OVCAR3 cells by SRB assay; procedure, shortened: as §4
UACC-257 = assay: Anticancer activity against Homo sapiens (human) UACC257 cells by SRB assay
Procedure, shortened: (§5)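 NCI five-dose follow-up on the 60-line human tumour panel at tenfold dilutions from 10−4 to 10−8 M, with growth read by sulforhodamine B protein assay against untreated controls. For each cell line, GI50 (half growth inhibition), TGI (total growth inhibition) and LC50 (50% death of initial cells) are calculated as molar concentrations.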

SK-MEL-28 [3] = assay: Anticancer activity against Homo sapiens (human) SK-MEL-28 cells by SRB assay; procedure, shortened: as §4
SK-MEL-2 [4] = assay: Anticancer activity against Homo sapiens (human) SK-MEL-2 cells by SRB assay; procedure, shortened: as §4
MDA-MB-435 [5] = assay: Anticancer activity against Homo sapiens (human) MDA-MB-435 cells by SRB assay; procedure, shortened: as §4
M14 [6] = assay: Anticancer activity against Homo sapiens (human) M14 cells by SRB assay; procedure, shortened: as §1
LOX IMVI = assay: Anticancer activity against Homo sapiens (human) LOXIMVI cells by SRB assay; procedure, shortened: as §1
SF-539 [7] = assay: Anticancer activity against Homo sapiens (human) SF539 cells by SRB assay; procedure, shortened: as §4
HT-29 = assay: Anticancer activity against Homo sapiens (human) HT-29 cells by SRB assay; procedure, shortened: as §1
A498 = assay: Anticancer activity against Homo sapiens (human) A498 cells assessed as cell growth at 10 uM by SRB assay; conditions: read-out: Activity; procedure, shortened: as §2
OVCAR-8 [8] = assay: Anticancer activity against Homo sapiens (human) OVCAR8 cells assessed as cell growth at 10 uM by SRB assay; conditions: read-out: Activity; procedure, shortened: as §3
IGROV-1 = assay: Anticancer activity against Homo sapiens (human) IGROV1 cells assessed as cell growth at 10 uM by SRB assay; conditions: read-out: Activity; procedure, shortened: as §2
SK-MEL-28 [9] = assay: Anticancer activity against Homo sapiens (human) SK-MEL-28 cells assessed as cell growth at 10 uM by SRB assay; conditions: read-out: Activity; procedure, shortened: as §3
SK-MEL-2 [10] = assay: Anticancer activity against Homo sapiens (human) SK-MEL-2 cells assessed as cell growth at 10 uM by SRB assay; conditions: read-out: Activity; procedure, shortened: as §3
MDA-MB-435 [11] = assay: Anticancer activity against Homo sapiens (human) MDA-MB-435 cells assessed as cell growth at 10 uM by SRB assay; conditions: read-out: Activity; procedure, shortened: as §3
M14 [12] = assay: Anticancer activity against Homo sapiens (human) M14 cells assessed as cell growth at 10 uM by SRB assay; conditions: read-out: Activity; procedure, shortened: as §2
SF-539 [13] = assay: Anticancer activity against Homo sapiens (human) SF539 cells assessed as cell growth at 10 uM by SRB assay; conditions: read-out: Activity; procedure, shortened: as §3
MDA-MB-468 [14] = assay: Anticancer activity against Homo sapiens (human) MDA-MB-468 cells by SRB assay; procedure, shortened: as §4
MDA-MB-231 = assay: Anticancer activity against Homo sapiens (human) MDA-MB-231/ATCC cells by SRB assay; procedure, shortened: as §1
DU-145 = assay: Anticancer activity against Homo sapiens (human) DU145 cells by SRB assay; procedure, shortened: as §1
UO-31 = assay: Anticancer activity against Homo sapiens (human) UO31 cells by SRB assay; procedure, shortened: as §5
MDA-MB-468 [15] = assay: Anticancer activity against Homo sapiens (human) MDA-MB-468 cells assessed as cell growth at 10 uM by SRB assay; conditions: read-out: Activity; procedure, shortened: as §3
BT-549 = assay: Anticancer activity against Homo sapiens (human) BT549 cells assessed as cell growth at 10 uM by SRB assay; conditions: read-out: Activity; procedure, shortened: as §2
ACHN = assay: Anticancer activity against Homo sapiens (human) ACHN cells assessed as cell growth at 10 uM by SRB assay; conditions: read-out: Activity; procedure, shortened: as §2
[16] = read-out: pLC50 (the source's name) (converted)

## O=c1sc2c(Cl)nc(-c3ccccc3)nc2n1-c1ccccc1
COLO 205
  GI50: 11.2 µM
HCT-116
  growth at 10 µM: -53%
NCI-H460
  growth at 10 µM: 78%
NCI-H522
  GI50: 1.23 µM
NCI-H522; read-out: pTGI (converted)
  TGI: 3.02 µM
HOP-92
  GI50: 3.09 µM
HOP-92; read-out: pTGI (converted)
  TGI: 67.6 µM
NCI-H23
  GI50: 3.63 µM
NCI-H23; read-out: pTGI (converted)
  TGI: 30.9 µM
EKVX
  GI50: 25.7 µM
[1]
  GI50: 44.7 µM
HOP-62
  growth at 10 µM: 15%
A549
  growth at 10 µM: 87%
MOLT-4
  growth at 10 µM: 54%
NCI/ADR-RES
  GI50: 21.4 µM
OVCAR-8 [2]
  GI50: 2.04 µM
OVCAR-8 [2]; read-out: pTGI
  TGI: 43.7 µM
OVCAR-4
  GI50: 5.01 µM
OVCAR-4; read-out: pTGI (converted)
  TGI: 35.5 µM
OVCAR-3
  GI50: 1.78 µM
OVCAR-3; read-out: pTGI (converted)
  TGI: 79.4 µM
UACC-257
  GI50: 8.91 µM
UACC-257; read-out: pTGI (converted)
  TGI: 31.6 µM
SK-MEL-28 [3]
  GI50: 3.39 µM
  LC50: 69.2 µM
SK-MEL-28 [3]; read-out: pTGI (converted)
  TGI: 13.2 µM
SK-MEL-2 [4]
  GI50: 9.12 µM
SK-MEL-2 [4]; read-out: pTGI
  TGI: 43.7 µM
MDA-MB-435 [5]
  GI50: 4.9 µM
MDA-MB-435 [5]; read-out: pTGI (converted)
  TGI: 45.7 µM
M14 [6]
  GI50: 3.8 µM
M14 [6]; read-out: pTGI (converted)
  TGI: 35.5 µM
LOX IMVI
  GI50: 2.04 µM
LOX IMVI; [16]
  CC50: 18.2 µM
LOX IMVI; read-out: pTGI (converted)
  TGI: 4.79 µM
SF-539 [7]
  GI50: 11 µM
HT-29
  GI50: 3.89 µM
HT-29; read-out: pTGI (converted)
  TGI: 19.1 µM
A498
  growth at 10 µM: 44%
OVCAR-8 [8]
  growth at 10 µM: -45%
IGROV-1
  growth at 10 µM: -65%
SK-MEL-28 [9]
  growth at 10 µM: 9%
SK-MEL-2 [10]
  growth at 10 µM: 48%
MDA-MB-435 [11]
  growth at 10 µM: 26%
M14 [12]
  growth at 10 µM: 16%
SF-539 [13]
  growth at 10 µM: 52%
MDA-MB-468 [14]
  GI50: 3.63 µM
MDA-MB-231
  GI50: 6.31 µM
DU-145
  GI50: 4.68 µM
DU-145; [16]
  CC50: 81.3 µM
DU-145; read-out: pTGI (converted)
  TGI: 23.4 µM
UO-31
  GI50: 1.32 µM
UO-31; read-out: pTGI (converted)
  TGI: 2.88 µM
MDA-MB-468 [15]
  growth at 10 µM: 20%
BT-549
  growth at 10 µM: 86%
ACHN
  growth at 10 µM: 42%
